The record followed here is ChEMBL document CHEMBL1949657, “Chemical modification of the multitarget neuroprotective compound fisetin” (J Med Chem, 2012).

Calls of active or inactive are those of the source.

By EC50 is commonly meant the concentration needed to bring the measured effect to its halfway point.

System in the first assay: not listed separately
Description: Antioxidant activity against ABTS radical assessed as trolox equivalent after 4 mins by TEAC assay. Type of assay: functional.
Conditions: not given
Summed up:
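ABTS radical cation formed overnight with potassium persulfate and diluted to OD ~0.7 at 734 nm, then mixed with derivative in ethanol. Loss of A734 followed over 4 min. TEAC = slope of % absorbance inhibition vs concentration divided by the slope for Trolox.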
Take `COc1cc(-c2ccc([N+](=O)[O-])c(O)c2)nc2ccccc12`: the Activity was 0.18 equiv.
Regarding `CCOc1ccc(-c2cc(=O)c3ccc4ccccc4c3o2)cc1OCC`, the Activity came to 0.2 equiv.
On to `O=c1cc(-c2ccc(N3CCCC3)cc2)oc2c1ccc1ccccc12`, for which the Activity is 0.03 equiv.
Same read-out and setting: the value for `COc1cc(-c2ccc(N(C)C)cc2)nc2ccccc12` was 0.06 equiv.
With `CC(C)Oc1cc(-c2ccc(N3CCCC3)cc2)nc2ccccc12`, the Activity was determined as 0.27 equiv.
As for `Cc1cc(O)c(C(=O)/C=C/c2ccc(O)cc2O)cc1C`, the Activity was 0.93 equiv.
`CCOc1ccc(-c2oc3cc(C)c(C)cc3c(=O)c2O)cc1OCC`: the Activity came to 0.84 equiv.
Take `Cc1cc2oc(-c3ccc(O)cc3O)c(O)c(=O)c2cc1C`: the Activity turned out to be 1.56 equiv.
Consider `COc1cc(-c2ccc(N3CCCC3)cc2)nc2ccccc12`, for which the Activity amounted to 0.27 equiv.
Regarding `COc1cc(-c2cc(OC)c3ccccc3n2)ccc1O`, the Activity came out at 0.15 equiv.
As to `CCOc1ccc(-c2cc(OC)c3ccccc3n2)cc1OCC`, the Activity was 0.12 equiv.
For `Cc1cc2oc(-c3ccc(O)cc3O)cc(=O)c2cc1C`, the Activity was 0.15 equiv.
The same measure, in the same setting: the value for `COc1ccc(/C=C/C(=O)c2cc(C)c(C)cc2O)cc1O` was 0.12 equiv; that for `CCOc1ccc(/C=C/C(=O)c2cc(C)c(C)cc2O)cc1OCC` was 0.09 equiv.
`CCOc1ccc(-c2cc(=O)c3cc(C)c(C)cc3o2)cc1OCC`: the Activity is 0.15 equiv.
For `CC(C)Oc1cc(-c2ccc(O)c(O)c2)nc2ccccc12`, the Activity amounted to 0.18 equiv.

The next assay has as its system N9. Description: Antiinflammatory activity in mouse N9 cells assessed as reduction of LPS-induced microglial activation at 1 to 10 uM measured as nitrite level after 24 hrs by Griess reagent-based assay.
Conditions: not given
Also noted: scale not given: the % may be the effect or the level left. Type of assay: functional. The gist of the method:
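N9 microglia in DME with 7.5% DFCS, given 10 μg/ml LPS alone or with derivatives (1–10 μM) for 24 h. Medium spun to remove floating cells, then nitrite measured with Griess reagent, 10 min at room temperature, absorbance 550 nm. Fisetin 10 μM as positive control. Tested twice; positives tested a third time.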
On the technique in general: The Griess reaction detects nitrite, a stable product of nitric oxide.
For the molecule `COc1cc(-c2ccc([N+](=O)[O-])c(O)c2)nc2ccccc12`, the Activity came to 25%.
Still for that read-out and setting: next, `CCOc1ccc(-c2cc(=O)c3ccc4ccccc4c3o2)cc1OCC`: 2%; `O=c1cc(-c2ccc(N3CCCC3)cc2)oc2c1ccc1ccccc12`: 23%.
The same measure, in the same setting: next, `COc1cc(-c2ccc(N(C)C)cc2)nc2ccccc12`: 62%; `CC(C)Oc1cc(-c2ccc(N3CCCC3)cc2)nc2ccccc12`: 67%.
As for `Cc1cc(O)c(C(=O)/C=C/c2ccc(O)cc2O)cc1C`, the Activity is reported as 53%.
Still for that read-out and setting: next, `CCOc1ccc(-c2oc3cc(C)c(C)cc3c(=O)c2O)cc1OCC`: 11%; `Cc1cc2oc(-c3ccc(O)cc3O)c(O)c(=O)c2cc1C`: 0%.
`COc1cc(-c2ccc(N3CCCC3)cc2)nc2ccccc12`: the Activity was found to be 67%.
Consider `COc1cc(-c2cc(OC)c3ccccc3n2)ccc1O`, for which the Activity is 90%.
For `CCOc1ccc(-c2cc(OC)c3ccccc3n2)cc1OCC`, the Activity stood at 76%.
On the same count and under the same terms, next, `Cc1cc2oc(-c3ccc(O)cc3O)cc(=O)c2cc1C`: 5%; `COc1ccc(/C=C/C(=O)c2cc(C)c(C)cc2O)cc1O`: 56%.
Same read-out and setting: the value for `CCOc1ccc(/C=C/C(=O)c2cc(C)c(C)cc2O)cc1OCC` was 56%; that for `CCOc1ccc(-c2cc(=O)c3cc(C)c(C)cc3o2)cc1OCC` was 2%.
On the same count and under the same terms, the value for `CC(C)Oc1cc(-c2ccc(O)c(O)c2)nc2ccccc12` was 80%.

The test system of the next assay is PC-12. Description: Neurotrophic activity in rat PC12 cells assessed as neurite outgrowth at 1 to 10 uM after 24 hrs. Type of assay: functional, cell-based.
Conditions: not given
Summed up:
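PC12 cells in N2 medium given derivatives (1–10 μM) for 24 h, fisetin 10 μM as positive control. 100 cells counted in each of three fields. A cell scored positive with ≥1 neurite longer than one cell-body diameter. Tested twice; positives tested a third time.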
For `COc1cc(-c2ccc([N+](=O)[O-])c(O)c2)nc2ccccc12`, the result was inactive.
The same measure, in the same setting: the value for `CCOc1ccc(-c2cc(=O)c3ccc4ccccc4c3o2)cc1OCC` was “inactive”; that for `O=c1cc(-c2ccc(N3CCCC3)cc2)oc2c1ccc1ccccc12` was “inactive”; that for `COc1cc(-c2ccc(N(C)C)cc2)nc2ccccc12` was “inactive”.
As to `CC(C)Oc1cc(-c2ccc(N3CCCC3)cc2)nc2ccccc12`, the result was inactive.
The same measure, in the same setting: the value for `Cc1cc(O)c(C(=O)/C=C/c2ccc(O)cc2O)cc1C` was “Active”; that for `CCOc1ccc(-c2oc3cc(C)c(C)cc3c(=O)c2O)cc1OCC` was “inactive”.
Same read-out and setting: next, `Cc1cc2oc(-c3ccc(O)cc3O)c(O)c(=O)c2cc1C`: “inactive”.
Take `COc1cc(-c2ccc(N3CCCC3)cc2)nc2ccccc12`: the result was inactive.
As to `COc1cc(-c2cc(OC)c3ccccc3n2)ccc1O`, the result was inactive.
Consider `CCOc1ccc(-c2cc(OC)c3ccccc3n2)cc1OCC`, for which the outcome was inactive.
On to `Cc1cc2oc(-c3ccc(O)cc3O)cc(=O)c2cc1C`, for which the result was inactive.
Same read-out and setting: next, `COc1ccc(/C=C/C(=O)c2cc(C)c(C)cc2O)cc1O`: “inactive”; `CCOc1ccc(/C=C/C(=O)c2cc(C)c(C)cc2O)cc1OCC`: “inactive”.
Same read-out and setting: next, `CCOc1ccc(-c2cc(=O)c3cc(C)c(C)cc3o2)cc1OCC`: “inactive”; `CC(C)Oc1cc(-c2ccc(O)c(O)c2)nc2ccccc12`: “Active”.

Another assay relates to HT-22. In words: Neuroprotective activity in mouse HT22 cells assessed as reduction in IAA-induced ischemia after 24 hrs by MTT assay. Format: functional, cell-based. To be noted: Mus musculus, HT-22, 24 h; read-out: EC50. Summed up:
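HT22 cells seeded at 5×10^3/well. Next day switched to DMEM + 7.5% DFCS with 20 μM IAA ± derivative doses for 2 h, then IAA-free medium with derivative for 20 h. MTT 2.5 μg/ml for 4 h at 37 °C, solubilised in DMF/SDS pH 4.7, A570 read. Controls for compound toxicity and assay interference. EC50 from dose series; tested twice, third time if EC50 < 1 μM.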
On the technique in general: Tetrazolium dyes change colour on reduction, which living cells bring about.
On to `O=c1cc(-c2ccc(N3CCCC3)cc2)oc2c1ccc1ccccc12`, for which the EC50 came out at 200 nM.
As for `COc1cc(-c2ccc(N(C)C)cc2)nc2ccccc12`, the EC50 turned out to be 60 nM.
As for `CC(C)Oc1cc(-c2ccc(N3CCCC3)cc2)nc2ccccc12`, the EC50 amounted to 500 nM.
Turning to `Cc1cc(O)c(C(=O)/C=C/c2ccc(O)cc2O)cc1C`, the concentration for a half-maximal effect (EC50) was determined as 50 nM.
With `CCOc1ccc(-c2oc3cc(C)c(C)cc3c(=O)c2O)cc1OCC`, the 50% effective concentration (EC50) was 500 nM.
The same measure, in the same setting: the value for `Cc1cc2oc(-c3ccc(O)cc3O)c(O)c(=O)c2cc1C` was more than 500 nM; that for `COc1cc(-c2cc(OC)c3ccccc3n2)ccc1O` was 500 nM.
Regarding `Cc1cc2oc(-c3ccc(O)cc3O)cc(=O)c2cc1C`, the EC50 was more than 500 nM.
Same read-out and setting: next, `COc1ccc(/C=C/C(=O)c2cc(C)c(C)cc2O)cc1O`: 200 nM; `CC(C)Oc1cc(-c2ccc(O)c(O)c2)nc2ccccc12`: 20 nM.

Still in this assay, the particulars now being: ht-22.
`COc1cc(-c2ccc([N+](=O)[O-])c(O)c2)nc2ccccc12`: the EC50 entry is reported as “Not Active”.
The same measure, in the same setting: the value for `CCOc1ccc(-c2cc(=O)c3ccc4ccccc4c3o2)cc1OCC` was “Not Active”; that for `COc1cc(-c2ccc(N3CCCC3)cc2)nc2ccccc12` was “Not Active”; that for `CCOc1ccc(-c2cc(OC)c3ccccc3n2)cc1OCC` was “Not Active”.
In the case of `CCOc1ccc(/C=C/C(=O)c2cc(C)c(C)cc2O)cc1OCC`, the EC50 result was “Not Active”.
The same measure, in the same setting: next, `CCOc1ccc(-c2cc(=O)c3cc(C)c(C)cc3o2)cc1OCC`: “Not Active”.

A further assay has as its system HT-22. In words: Neuroprotective activity against glutamate-induced GSH loss in mouse HT22 cells assessed as intracellular GSH level at 1 to 10 uM after 24 hrs. Format: functional, cell-based.
Conditions: not given
Summed up:
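HT22 cells given derivatives (1–10 μM) with 5 mM glutamate. After 24 h, cell extracts analysed for total intracellular GSH by chemical assay. Fisetin 10 μM as positive control. Tested twice; positives tested a third time.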
For `COc1cc(-c2ccc([N+](=O)[O-])c(O)c2)nc2ccccc12`, the outcome was inactive.
As to `CCOc1ccc(-c2cc(=O)c3ccc4ccccc4c3o2)cc1OCC`, the outcome was inactive.
Still for that read-out and setting: next, `O=c1cc(-c2ccc(N3CCCC3)cc2)oc2c1ccc1ccccc12`: “inactive”; `COc1cc(-c2ccc(N(C)C)cc2)nc2ccccc12`: “inactive”; `CC(C)Oc1cc(-c2ccc(N3CCCC3)cc2)nc2ccccc12`: “inactive”.
Same read-out and setting: the value for `Cc1cc(O)c(C(=O)/C=C/c2ccc(O)cc2O)cc1C` was “inactive”; that for `CCOc1ccc(-c2oc3cc(C)c(C)cc3c(=O)c2O)cc1OCC` was “inactive”.
Same read-out and setting: next, `Cc1cc2oc(-c3ccc(O)cc3O)c(O)c(=O)c2cc1C`: “inactive”; `COc1cc(-c2ccc(N3CCCC3)cc2)nc2ccccc12`: “inactive”; `COc1cc(-c2cc(OC)c3ccccc3n2)ccc1O`: “inactive”.
With `CCOc1ccc(-c2cc(OC)c3ccccc3n2)cc1OCC`, the outcome was inactive.
Same read-out and setting: next, `Cc1cc2oc(-c3ccc(O)cc3O)cc(=O)c2cc1C`: “inactive”; `COc1ccc(/C=C/C(=O)c2cc(C)c(C)cc2O)cc1O`: “inactive”.
On the same count and under the same terms, next, `CCOc1ccc(/C=C/C(=O)c2cc(C)c(C)cc2O)cc1OCC`: “inactive”.
`CCOc1ccc(-c2cc(=O)c3cc(C)c(C)cc3o2)cc1OCC`: the outcome was inactive.
Still for that read-out and setting: the value for `CC(C)Oc1cc(-c2ccc(O)c(O)c2)nc2ccccc12` was “Active”.
